Data reported in ChEMBL document CHEMBL1765066, “Role of metalation in the topoisomerase IIα inhibition and antiproliferation activity of a series of α-heterocyclic-N4-substituted thiosemicarbazones and their Cu(II) complexes” (J Med Chem, 2011).
The source made the active and inactive calls. No cut-off for these calls is given here.

Assays:
[1] = target: T1, DNA topoisomerase 2-alpha (Homo sapiens, UniProt P11388); experiment: Inhibition of human topoisomerase 2 alpha-mediated relaxation of supercoiled pHOT DNA after 30 mins by agarose gel electrophoresis
T1 sequence (P11388 whole entry): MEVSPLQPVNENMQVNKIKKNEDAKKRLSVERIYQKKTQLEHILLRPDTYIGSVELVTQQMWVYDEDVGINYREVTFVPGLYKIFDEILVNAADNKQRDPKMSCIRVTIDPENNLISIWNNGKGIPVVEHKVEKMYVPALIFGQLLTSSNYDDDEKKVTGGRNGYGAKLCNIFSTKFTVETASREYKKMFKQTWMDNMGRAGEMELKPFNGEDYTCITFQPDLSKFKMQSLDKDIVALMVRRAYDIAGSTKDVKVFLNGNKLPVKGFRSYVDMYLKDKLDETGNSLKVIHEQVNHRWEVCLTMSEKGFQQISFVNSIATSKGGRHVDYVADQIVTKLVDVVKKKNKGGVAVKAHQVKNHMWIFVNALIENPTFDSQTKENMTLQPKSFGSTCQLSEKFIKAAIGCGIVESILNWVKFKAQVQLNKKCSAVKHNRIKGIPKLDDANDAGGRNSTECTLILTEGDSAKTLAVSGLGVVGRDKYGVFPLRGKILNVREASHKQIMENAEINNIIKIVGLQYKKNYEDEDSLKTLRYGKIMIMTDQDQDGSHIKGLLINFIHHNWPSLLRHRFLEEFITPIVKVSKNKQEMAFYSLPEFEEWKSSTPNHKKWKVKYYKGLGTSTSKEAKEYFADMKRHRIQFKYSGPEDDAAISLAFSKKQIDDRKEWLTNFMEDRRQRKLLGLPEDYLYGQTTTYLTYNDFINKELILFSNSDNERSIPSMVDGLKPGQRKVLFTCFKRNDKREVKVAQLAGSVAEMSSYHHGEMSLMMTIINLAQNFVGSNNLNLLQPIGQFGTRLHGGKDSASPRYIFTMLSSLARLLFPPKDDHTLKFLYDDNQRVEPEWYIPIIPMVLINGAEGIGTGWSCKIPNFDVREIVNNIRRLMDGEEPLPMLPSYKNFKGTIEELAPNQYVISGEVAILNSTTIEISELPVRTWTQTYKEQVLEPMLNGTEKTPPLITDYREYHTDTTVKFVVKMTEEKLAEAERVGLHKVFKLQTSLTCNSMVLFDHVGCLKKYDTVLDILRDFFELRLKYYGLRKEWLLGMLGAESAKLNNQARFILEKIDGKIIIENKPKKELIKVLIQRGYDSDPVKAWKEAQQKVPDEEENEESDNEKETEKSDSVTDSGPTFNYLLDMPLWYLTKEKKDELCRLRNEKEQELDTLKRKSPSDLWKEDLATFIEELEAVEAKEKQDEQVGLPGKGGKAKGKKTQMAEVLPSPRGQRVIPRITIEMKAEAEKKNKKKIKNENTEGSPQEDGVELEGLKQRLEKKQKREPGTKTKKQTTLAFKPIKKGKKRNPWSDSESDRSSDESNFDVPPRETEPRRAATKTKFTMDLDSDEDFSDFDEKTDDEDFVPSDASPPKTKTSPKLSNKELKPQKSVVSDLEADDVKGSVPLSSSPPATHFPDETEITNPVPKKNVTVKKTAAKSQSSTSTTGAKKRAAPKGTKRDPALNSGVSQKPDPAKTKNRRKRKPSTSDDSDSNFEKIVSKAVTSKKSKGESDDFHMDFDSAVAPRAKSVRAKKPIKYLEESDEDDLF

[2] = target: T1, DNA topoisomerase 2-alpha; experiment: Inhibition of human topoisomerase 2 alpha-mediated relaxation of supercoiled pHOT DNA at 100 uM after 30 mins by agarose gel electrophoresis
Summary of the method: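 Single-concentration gel run at 100 μM drug, added from DMSO stock. Commercial human topo IIα (~2 units) with supercoiled pHOT DNA in reaction buffer (20 μL final), 37 °C for 30 min. The reaction was stopped with SDS plus proteinase K (37 °C, 15 min) and electrophoresed on 1% agarose (5 h, 5 V/cm). Gels were ethidium bromide pre- or post-stained and scored for supercoiled, relaxed and linear DNA.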

[3] = tested on: SK-BR-3; experiment: Growth inhibition against human SK-BR-3 cells after 24 hrs by MTT assay; format: functional; settings: SK-BR-3, 24 h
Summary of the method: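 SK-BR-3 cells in DMEM:F-12 (1:1) with 10% fetal calf serum, L-glutamine, nonessential amino acids and penicillin/streptomycin were seeded at 20 000 cells/well overnight. Drug was added in fresh medium (500 μM to 10 nM) for 24 h at 37 °C/5% CO2. MTT was added for 3 h, detergent solubilization ran overnight at room temperature, then absorbance was read. Values were normalized to untreated wells; GI50 from a sigmoidal fit; triplicate.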

Row | Structure (SMILES) | IC50 [1] | inhibition [2] | GI50 [3]
1 | S=C(NCc1ccccc1)N/N=C/c1ccccn1 | > 100 µM | inactive | 4.6 µM
2 | S=C(N/N=C/c1ccccn1)N1CCCC1 | > 100 µM | inactive | 4.3 µM
3 | CNC(=S)N/N=C/c1ccccn1 | 76 µM | Active | 7.1 µM
4 | C=CCNC(=S)N/N=C/c1ccccn1 | > 100 µM | inactive | 8.1 µM
5 | CCNC(=S)N/N=C/c1ccccn1 | 94 µM | Active | 6.3 µM

Other lines, results leading:

Row | IC50 [1] | inhibition [2] | GI50 [3] | Structure (SMILES)
6 | 92 µM | Active | 5.5 µM | CNC(=S)N/N=C(\C)c1ccccn1
7 | 79 µM | Active | 5.9 µM | CCNC(=S)N/N=C(\C)c1ccccn1
8 | > 100 µM | inactive | 7.9 µM | C/N=C(\S)N/N=C(\C)c1cnccn1
9 | > 100 µM | inactive | 7.4 µM | N/C(S)=N/N=C/c1ccccn1
10 | > 100 µM | inactive | 6.1 µM | C=CCNC(=S)N/N=C(\C)c1ccccn1
11 | > 100 µM | inactive | 7.7 µM | CC(C)NC(=S)N/N=C/c1ccccn1
